Results: the M2OR odorant receptor database

Tests used:
Settings in all cases: stereoisomer not certain
[1] = biological target: T1, UniProt Q8VGC6
T1 sequence (whole entry): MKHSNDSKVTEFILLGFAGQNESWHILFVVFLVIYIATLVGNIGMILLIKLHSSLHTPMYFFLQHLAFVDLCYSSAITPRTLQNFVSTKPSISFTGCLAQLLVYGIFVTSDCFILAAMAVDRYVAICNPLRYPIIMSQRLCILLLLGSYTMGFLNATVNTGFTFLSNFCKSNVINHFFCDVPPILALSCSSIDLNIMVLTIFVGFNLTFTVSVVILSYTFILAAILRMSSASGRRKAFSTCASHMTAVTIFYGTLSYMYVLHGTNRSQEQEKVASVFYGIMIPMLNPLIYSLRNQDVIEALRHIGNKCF
Outline: (§1)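 Each entry records the cell line, G-protein, co-transfected protein and tags used. Methods varied with the source, often transient luciferase assays in mammalian cell lines. A receptor–molecule pair is called responsive (active) if the original authors judged its signal statistically different from baseline and non-responsive (inactive) otherwise.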

[2] = biological target: T2, UniProt Q8VGJ3
T2 sequence (whole entry): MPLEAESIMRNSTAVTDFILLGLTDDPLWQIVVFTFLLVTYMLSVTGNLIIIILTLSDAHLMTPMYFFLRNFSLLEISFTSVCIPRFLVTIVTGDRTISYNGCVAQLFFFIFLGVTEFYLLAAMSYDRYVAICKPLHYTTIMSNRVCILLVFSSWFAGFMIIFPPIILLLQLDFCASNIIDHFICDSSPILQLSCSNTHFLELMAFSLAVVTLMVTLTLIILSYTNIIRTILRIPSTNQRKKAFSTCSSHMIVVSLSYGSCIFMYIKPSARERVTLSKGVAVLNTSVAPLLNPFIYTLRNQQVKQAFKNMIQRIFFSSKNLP
Outline: as §1

[3] = biological target: T3, UniProt Q8VGL0
T3 sequence (whole entry): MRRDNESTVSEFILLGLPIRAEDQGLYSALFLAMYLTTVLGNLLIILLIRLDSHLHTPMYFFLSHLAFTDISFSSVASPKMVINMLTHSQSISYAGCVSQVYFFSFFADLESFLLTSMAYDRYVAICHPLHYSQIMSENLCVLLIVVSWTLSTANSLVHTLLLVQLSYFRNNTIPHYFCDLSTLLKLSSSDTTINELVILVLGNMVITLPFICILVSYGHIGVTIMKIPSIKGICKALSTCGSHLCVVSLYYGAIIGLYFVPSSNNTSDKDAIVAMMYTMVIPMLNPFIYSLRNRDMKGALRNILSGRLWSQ
Outline: as §1

[4] = biological target: T4, UniProt Q8VGU3
T4 sequence (whole entry): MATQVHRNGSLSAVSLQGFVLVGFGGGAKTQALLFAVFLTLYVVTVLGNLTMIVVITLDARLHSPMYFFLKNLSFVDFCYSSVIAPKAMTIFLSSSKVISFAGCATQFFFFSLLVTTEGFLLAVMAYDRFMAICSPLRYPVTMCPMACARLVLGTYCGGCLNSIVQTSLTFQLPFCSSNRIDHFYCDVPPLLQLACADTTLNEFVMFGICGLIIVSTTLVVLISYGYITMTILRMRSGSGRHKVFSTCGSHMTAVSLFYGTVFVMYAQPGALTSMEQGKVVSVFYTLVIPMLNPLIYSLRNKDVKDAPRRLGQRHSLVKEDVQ
Outline: as §1

[5] = biological target: T5, UniProt Q8VGV7
T5 sequence (whole entry): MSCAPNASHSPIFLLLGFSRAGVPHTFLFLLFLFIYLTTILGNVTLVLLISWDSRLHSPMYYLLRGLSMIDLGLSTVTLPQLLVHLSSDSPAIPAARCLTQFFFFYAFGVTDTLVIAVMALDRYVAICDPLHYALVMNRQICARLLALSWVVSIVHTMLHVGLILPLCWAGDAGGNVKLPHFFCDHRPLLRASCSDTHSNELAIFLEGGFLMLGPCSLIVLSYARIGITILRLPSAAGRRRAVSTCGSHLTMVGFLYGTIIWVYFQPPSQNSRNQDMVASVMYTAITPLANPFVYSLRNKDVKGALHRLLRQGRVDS
Outline: as §1

[6] = biological target: T6, UniProt Q8VGX3
T6 sequence (whole entry): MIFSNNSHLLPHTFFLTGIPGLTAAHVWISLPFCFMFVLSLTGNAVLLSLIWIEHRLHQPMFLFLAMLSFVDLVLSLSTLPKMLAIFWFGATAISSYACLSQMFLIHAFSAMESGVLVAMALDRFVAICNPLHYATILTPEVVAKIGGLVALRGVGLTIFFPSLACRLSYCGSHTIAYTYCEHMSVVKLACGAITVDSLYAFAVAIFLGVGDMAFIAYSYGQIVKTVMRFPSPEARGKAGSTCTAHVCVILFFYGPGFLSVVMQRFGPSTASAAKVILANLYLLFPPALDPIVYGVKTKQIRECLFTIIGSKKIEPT
Outline: as §1

[7] = biological target: T7, UniProt Q8VGX5
T7 sequence (whole entry): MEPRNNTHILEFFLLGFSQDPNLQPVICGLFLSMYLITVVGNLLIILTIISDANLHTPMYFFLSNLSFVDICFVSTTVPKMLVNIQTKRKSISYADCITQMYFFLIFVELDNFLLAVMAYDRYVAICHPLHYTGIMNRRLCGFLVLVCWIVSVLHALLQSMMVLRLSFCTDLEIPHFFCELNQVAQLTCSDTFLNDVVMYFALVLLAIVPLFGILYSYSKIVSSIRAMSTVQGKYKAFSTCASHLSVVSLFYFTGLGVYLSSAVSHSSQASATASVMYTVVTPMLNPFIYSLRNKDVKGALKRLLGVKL
Outline: as §1

[8] = biological target: T8, UniProt Q8VGD7
T8 sequence (whole entry): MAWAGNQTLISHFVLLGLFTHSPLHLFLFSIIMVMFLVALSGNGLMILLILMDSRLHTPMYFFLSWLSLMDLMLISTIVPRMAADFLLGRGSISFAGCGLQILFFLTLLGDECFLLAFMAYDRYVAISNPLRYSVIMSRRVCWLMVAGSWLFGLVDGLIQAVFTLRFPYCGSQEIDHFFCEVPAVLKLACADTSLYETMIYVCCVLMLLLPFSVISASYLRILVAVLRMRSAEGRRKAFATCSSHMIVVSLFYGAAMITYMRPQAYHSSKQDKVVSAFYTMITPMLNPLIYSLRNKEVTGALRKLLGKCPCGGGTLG
Outline: as §1

[9] = biological target: T9, UniProt Q8VGH1
T9 sequence (whole entry): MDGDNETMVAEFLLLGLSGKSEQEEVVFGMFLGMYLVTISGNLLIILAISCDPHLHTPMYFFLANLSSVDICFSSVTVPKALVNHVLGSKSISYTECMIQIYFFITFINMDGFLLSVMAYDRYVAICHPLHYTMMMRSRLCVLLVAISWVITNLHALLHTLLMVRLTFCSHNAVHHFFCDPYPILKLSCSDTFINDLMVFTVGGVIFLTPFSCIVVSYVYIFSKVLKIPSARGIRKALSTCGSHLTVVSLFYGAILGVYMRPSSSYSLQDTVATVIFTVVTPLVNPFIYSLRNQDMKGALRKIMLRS
Outline: as §1

[10] = biological target: T10, UniProt Q8VGJ1
T10 sequence (whole entry): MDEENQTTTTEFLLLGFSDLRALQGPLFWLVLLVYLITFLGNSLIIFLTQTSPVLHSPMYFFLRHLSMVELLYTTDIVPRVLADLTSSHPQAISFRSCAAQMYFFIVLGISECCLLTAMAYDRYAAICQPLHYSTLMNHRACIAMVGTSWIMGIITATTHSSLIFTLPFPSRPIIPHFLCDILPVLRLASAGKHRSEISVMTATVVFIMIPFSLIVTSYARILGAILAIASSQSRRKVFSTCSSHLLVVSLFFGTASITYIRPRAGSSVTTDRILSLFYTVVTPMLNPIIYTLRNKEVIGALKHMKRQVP
Outline: as §1

[11] = biological target: T11, UniProt Q8VGJ5
T11 sequence (whole entry): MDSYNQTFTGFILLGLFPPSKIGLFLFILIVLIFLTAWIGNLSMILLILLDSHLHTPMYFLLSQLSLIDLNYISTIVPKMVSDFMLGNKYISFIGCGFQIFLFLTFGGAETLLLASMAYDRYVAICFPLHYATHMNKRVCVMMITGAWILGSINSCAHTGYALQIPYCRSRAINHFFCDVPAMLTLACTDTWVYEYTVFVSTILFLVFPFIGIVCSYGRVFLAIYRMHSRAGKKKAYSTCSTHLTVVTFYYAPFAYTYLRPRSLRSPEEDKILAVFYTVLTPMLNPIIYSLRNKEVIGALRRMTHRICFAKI
Outline: as §1

[12] = biological target: T12, UniProt Q8VGL7
T12 sequence (whole entry): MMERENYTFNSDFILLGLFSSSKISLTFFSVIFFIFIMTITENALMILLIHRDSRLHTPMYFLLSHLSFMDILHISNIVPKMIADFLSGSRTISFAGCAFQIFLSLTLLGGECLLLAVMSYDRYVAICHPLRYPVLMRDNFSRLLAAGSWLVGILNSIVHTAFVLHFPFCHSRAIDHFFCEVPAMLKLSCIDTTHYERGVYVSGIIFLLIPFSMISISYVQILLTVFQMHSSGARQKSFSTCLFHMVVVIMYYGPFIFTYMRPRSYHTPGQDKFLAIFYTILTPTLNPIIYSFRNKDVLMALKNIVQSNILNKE
Outline: as §1

[13] = biological target: T13, UniProt Q8VGM2
T13 sequence (whole entry): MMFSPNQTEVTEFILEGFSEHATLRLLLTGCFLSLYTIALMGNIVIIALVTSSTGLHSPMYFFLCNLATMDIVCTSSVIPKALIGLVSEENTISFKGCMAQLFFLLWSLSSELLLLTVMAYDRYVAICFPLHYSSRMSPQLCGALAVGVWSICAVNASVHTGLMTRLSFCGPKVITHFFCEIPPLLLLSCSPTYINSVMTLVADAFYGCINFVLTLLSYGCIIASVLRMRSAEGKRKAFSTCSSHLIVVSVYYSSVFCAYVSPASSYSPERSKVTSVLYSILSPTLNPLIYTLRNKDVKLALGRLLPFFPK
Outline: as §1

[14] = biological target: T14, UniProt Q8VGP6
T14 sequence (whole entry): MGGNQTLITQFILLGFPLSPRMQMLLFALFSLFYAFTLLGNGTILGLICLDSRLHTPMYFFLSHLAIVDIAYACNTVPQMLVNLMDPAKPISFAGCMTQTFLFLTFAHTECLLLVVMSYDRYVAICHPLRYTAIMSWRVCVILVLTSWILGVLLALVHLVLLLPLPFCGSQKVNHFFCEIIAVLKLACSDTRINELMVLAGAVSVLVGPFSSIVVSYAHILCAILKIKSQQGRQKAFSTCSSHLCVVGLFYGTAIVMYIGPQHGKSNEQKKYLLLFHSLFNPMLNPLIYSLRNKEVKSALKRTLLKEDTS
Outline: as §1

[15] = biological target: T15, UniProt Q8VGQ3
T15 sequence (whole entry): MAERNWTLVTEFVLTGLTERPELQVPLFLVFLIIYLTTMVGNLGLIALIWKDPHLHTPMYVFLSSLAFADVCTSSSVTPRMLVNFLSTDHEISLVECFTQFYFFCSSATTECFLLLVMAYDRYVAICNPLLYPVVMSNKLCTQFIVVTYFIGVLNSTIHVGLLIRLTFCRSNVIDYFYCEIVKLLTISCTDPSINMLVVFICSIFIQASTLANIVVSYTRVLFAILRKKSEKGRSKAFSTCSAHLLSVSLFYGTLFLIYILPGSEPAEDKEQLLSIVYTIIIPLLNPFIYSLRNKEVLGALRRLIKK
Outline: as §1

[16] = biological target: T16, UniProt Q8VGT4
T16 sequence (whole entry): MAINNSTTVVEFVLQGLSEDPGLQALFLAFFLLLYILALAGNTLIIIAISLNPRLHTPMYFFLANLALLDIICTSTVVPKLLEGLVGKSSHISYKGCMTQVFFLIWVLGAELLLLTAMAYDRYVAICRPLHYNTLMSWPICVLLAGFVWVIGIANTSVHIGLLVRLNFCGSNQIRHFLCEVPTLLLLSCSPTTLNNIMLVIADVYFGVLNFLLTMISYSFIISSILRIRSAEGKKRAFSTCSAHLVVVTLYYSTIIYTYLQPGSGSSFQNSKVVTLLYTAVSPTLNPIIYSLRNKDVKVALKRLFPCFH
Outline: as §1

[17] = biological target: T17, UniProt Q8VGV1
T17 sequence (whole entry): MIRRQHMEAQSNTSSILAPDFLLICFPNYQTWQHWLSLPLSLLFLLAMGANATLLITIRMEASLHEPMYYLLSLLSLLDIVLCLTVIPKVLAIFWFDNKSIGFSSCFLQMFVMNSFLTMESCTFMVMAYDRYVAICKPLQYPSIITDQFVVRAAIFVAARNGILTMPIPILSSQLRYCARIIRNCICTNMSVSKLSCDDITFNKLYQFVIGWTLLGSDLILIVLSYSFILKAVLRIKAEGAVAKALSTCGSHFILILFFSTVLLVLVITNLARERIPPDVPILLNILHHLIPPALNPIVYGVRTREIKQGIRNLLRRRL
Outline: as §1

SMILES	odorant receptor agonist call [1]	odorant receptor agonist call [2]	odorant receptor agonist call [3]	odorant receptor agonist call [4]	odorant receptor agonist call [5]	odorant receptor agonist call [6]	odorant receptor agonist call [7]	odorant receptor agonist call [8]	odorant receptor agonist call [9]	odorant receptor agonist call [10]	odorant receptor agonist call [11]	odorant receptor agonist call [12]	odorant receptor agonist call [13]	odorant receptor agonist call [14]	odorant receptor agonist call [15]	odorant receptor agonist call [16]	odorant receptor agonist call [17]
CCCCCCCCC=CC=O	inactive	inactive	inactive	inactive	inactive	inactive	inactive										
CC(=O)OCc1ccccc1	active	inactive	inactive	inactive	inactive	inactive	active	inactive	inactive	inactive	active	inactive	inactive	active	inactive	inactive	inactive
CCCCCCCCCS	active	inactive	inactive	inactive	inactive	inactive	inactive	inactive	inactive	inactive	inactive	inactive	inactive	active	inactive	inactive	inactive
CCCCCCC(=O)OCCCC	inactive	inactive	inactive	inactive	inactive	inactive	inactive										
CCCCCC(=Cc1ccccc1)C(OC)OC	inactive	inactive	inactive	inactive	inactive	inactive	inactive										
CCc1nccnc1CC	inactive	inactive	inactive	inactive	inactive	inactive	inactive										
O=C(O)CCCCCBr	inactive	inactive	inactive	inactive	inactive	inactive	inactive										
